Laboratory results reported in ChEMBL document CHEMBL1671727, “Expression, purification, and characterization of Aspergillus fumigatus sterol 14-alpha demethylase (CYP51) isoenzymes A and B” (Antimicrob Agents Chemother, 2010).
Converted amounts (≈) assume the structure as drawn.

Columns and labels:
[1] = biological target: T1, Sterol 14-alpha demethylase cyp51A (Neosartorya fumigata (strain ATCC MYA-4609 / Af293 / CBS 101355 / FGSCA1100) (Aspergillus fumigatus), UniProt Q4WNT5); assay: Binding affinity to Aspergillus fumigatus AF293 sterol 14-alpha demethylase isoenzyme A expressed in Escherichia coli
T1 sequence (Q4WNT5 whole entry): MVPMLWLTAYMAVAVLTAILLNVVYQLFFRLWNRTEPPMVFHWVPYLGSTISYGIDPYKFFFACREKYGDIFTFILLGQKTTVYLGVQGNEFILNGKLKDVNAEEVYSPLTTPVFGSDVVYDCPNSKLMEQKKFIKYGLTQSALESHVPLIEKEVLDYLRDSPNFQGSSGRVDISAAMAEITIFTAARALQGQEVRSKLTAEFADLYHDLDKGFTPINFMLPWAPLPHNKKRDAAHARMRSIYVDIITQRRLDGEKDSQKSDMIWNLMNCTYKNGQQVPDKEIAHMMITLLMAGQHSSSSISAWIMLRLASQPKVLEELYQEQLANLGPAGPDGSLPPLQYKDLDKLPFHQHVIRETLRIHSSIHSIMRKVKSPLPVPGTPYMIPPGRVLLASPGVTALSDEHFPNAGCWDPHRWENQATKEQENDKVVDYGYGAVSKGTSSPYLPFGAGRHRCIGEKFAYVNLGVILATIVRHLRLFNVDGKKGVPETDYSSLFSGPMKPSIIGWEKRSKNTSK
How it was run: (§1)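 His-tagged CYP51 (Af293 sequence, codon-optimised, E. coli-expressed), cholate-solubilised and Ni-NTA purified, at 1 μM in 0.1 M Tris-HCl pH 8.1 with 25% glycerol. Azole (0.05 mg/ml DMSO stock) titrated in split 4.5 mm cuvettes, with DMSO added to the reference. Difference spectra were read at 500–350 nm. Peak-to-trough change was plotted against concentration. Kd came from Morrison (tight binding), Michaelis-Menten or Hill fits.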

Aspergillus fumigatus [2] = assay: Antimicrobial activity against sterol 14-alpha demethylase isoenzyme A-deficient Aspergillus fumigatus CEA10; assay type: functional
Aspergillus fumigatus [3] = assay: Antimicrobial activity against sterol 14-alpha demethylase isoenzyme B-deficient Aspergillus fumigatus CEA10; assay type: functional
Aspergillus fumigatus [4] = assay: Antimicrobial activity against Aspergillus fumigatus CEA10; assay type: functional
Aspergillus fumigatus [5] = assay: Antimicrobial activity against Aspergillus fumigatus AF293; assay type: functional
[6] = biological target: T2, 14-alpha sterol demethylase (Neosartorya fumigata (Aspergillus fumigatus), UniProt Q96W81); assay: Binding affinity to Aspergillus fumigatus AF293 sterol 14-alpha demethylase isoenzyme B expressed in Escherichia coli assessed as tight binding affinity constant; how it was run: as §1
T2 sequence (Q96W81 whole entry): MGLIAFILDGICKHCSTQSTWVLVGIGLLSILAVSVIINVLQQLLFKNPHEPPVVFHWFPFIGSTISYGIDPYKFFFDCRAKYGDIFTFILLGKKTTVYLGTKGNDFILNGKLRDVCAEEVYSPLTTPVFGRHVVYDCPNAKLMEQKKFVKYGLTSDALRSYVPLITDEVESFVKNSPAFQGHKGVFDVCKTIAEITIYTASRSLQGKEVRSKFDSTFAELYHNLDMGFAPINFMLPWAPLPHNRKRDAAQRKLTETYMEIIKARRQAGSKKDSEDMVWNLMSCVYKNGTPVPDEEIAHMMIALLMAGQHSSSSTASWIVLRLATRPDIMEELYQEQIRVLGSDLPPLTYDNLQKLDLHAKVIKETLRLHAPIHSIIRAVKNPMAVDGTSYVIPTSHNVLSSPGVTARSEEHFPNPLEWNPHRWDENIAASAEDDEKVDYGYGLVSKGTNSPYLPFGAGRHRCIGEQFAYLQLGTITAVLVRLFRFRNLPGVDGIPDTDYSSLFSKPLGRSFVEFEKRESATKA

[7] = Binding affinity to Mycobacterium smegmatis CYP51; design: species or system Mycolicibacterium smegmatis
[8] = biological target: Lanosterol 14-alpha demethylase (Candida albicans (strain SC5314 / ATCC MYA-2876) (Yeast), UniProt P10613); assay: Binding affinity to Candida albicans CYP51
Sequence of Lanosterol 14-alpha demethylase (P10613 whole entry): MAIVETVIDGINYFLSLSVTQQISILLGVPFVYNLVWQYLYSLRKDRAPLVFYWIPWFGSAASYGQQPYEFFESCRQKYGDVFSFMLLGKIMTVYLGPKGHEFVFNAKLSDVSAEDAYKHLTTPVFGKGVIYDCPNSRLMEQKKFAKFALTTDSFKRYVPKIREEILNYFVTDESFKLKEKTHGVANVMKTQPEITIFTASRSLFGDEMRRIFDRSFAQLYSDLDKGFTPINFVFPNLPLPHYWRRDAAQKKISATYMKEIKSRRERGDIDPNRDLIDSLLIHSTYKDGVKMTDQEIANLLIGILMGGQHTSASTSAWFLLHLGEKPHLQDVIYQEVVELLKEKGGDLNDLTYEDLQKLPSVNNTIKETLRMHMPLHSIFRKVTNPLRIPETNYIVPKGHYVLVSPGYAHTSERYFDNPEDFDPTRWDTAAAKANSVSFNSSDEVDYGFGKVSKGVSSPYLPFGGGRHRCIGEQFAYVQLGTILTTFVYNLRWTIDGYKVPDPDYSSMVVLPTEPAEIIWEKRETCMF

[9] = biological target: T2, 14-alpha sterol demethylase; assay: Binding affinity to Aspergillus fumigatus AF293 sterol 14-alpha demethylase isoenzyme B expressed in Escherichia coli; how it was run: as §1
Aspergillus fumigatus [10] = assay: Antimicrobial activity against sterol 14-alpha demethylase isoenzyme A-deficient Aspergillus fumigatus CM237; assay type: functional
Aspergillus fumigatus [11] = assay: Antimicrobial activity against Aspergillus fumigatus CM237; assay type: functional

Structure (SMILES) | Kd [1] | MIC (Aspergillus fumigatus [5]) | Kd [6] | other results
CCC(C)n1ncn(-c2ccc(N3CCN(c4ccc(OCC5COC(Cn6cncn6)(c6ccc(Cl)cc6Cl)O5)cc4)CC3)cc2)c1=O (centres undefined) [ITRACONAZOLE] | 1010 nM | 0.71 µM | 31 nM | MIC (Aspergillus fumigatus [2]): 0.053 µM; MIC (Aspergillus fumigatus [3]): 0.85 µM; MIC (Aspergillus fumigatus [4]): 0.85 µM
OC(Cn1cncn1)(Cn1cncn1)c1ccc(F)cc1F [FLUCONAZOLE] | 11900 nM | – | – | MIC (Aspergillus fumigatus [2]; read-out: MIC): 20 µg/mL; MIC (Aspergillus fumigatus [3]; read-out: MIC): > 327 µg/mL; MIC (Aspergillus fumigatus [4]; read-out: MIC): > 327 µg/mL; MIC (Aspergillus fumigatus [5]; read-out: MIC): 105 µg/mL; Kd [7]: 19000 nM; Kd [8]: 45 nM
CC[C@@H]([C@H](C)O)n1ncn(-c2ccc(N3CCN(c4ccc(OC[C@@H]5CO[C@@](Cn6cncn6)(c6ccc(F)cc6F)C5)cc4)CC3)cc2)c1=O [POSACONAZOLE] | 2690 nM | 0.72 µM | 73 nM | –
C[C@@H](c1ncncc1F)[C@](O)(Cn1cncn1)c1ccc(F)cc1F [VORICONAZOLE] | 3630 nM | 0.72 µM | 429 nM | Kd [9]: 423 nM; MIC (Aspergillus fumigatus [10]): 0.34 µM (≈ 0.119 µg/mL); MIC (Aspergillus fumigatus [11]): 1.49 µM (≈ 0.52 µg/mL)
Clc1ccccc1C(c1ccccc1)(c1ccccc1)n1ccnc1 [CLOTRIMAZOLE] | 4790 nM | – | 103 nM | –
